# Screening results: PubChem BioAssay, several laboratories
# A selection: hits, their analogues and other compounds. The true share with any hit is near 5.7%.
# Calb FLC: affects C. albicans growth with fluconazole | C. albicans CaCi-2 (fluconazole-resistant clinical isolate) + fluconazole, Alamar Blue growth, 48 h | growth inhibition, % (concentration not given with the values) | 300,000 tested, 0.57% active;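 active = growth inhibition above about 58% in most replicates, limit read from the data, passing the limit was not always enough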;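 note: all wells also contain fluconazole at 8 µg/ml as a sub-toxic cotreatment; 0% = median of DMSO wells and 100% = median of geldanamycin control wells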
# T cruzi repl: T. cruzi replication inhibition. inhibition, % (concentration not given with the values). AID 1885. 300,000 tested, 1.4% active. T. cruzi beta-gal in NIH3T3, luminescence, 90 h;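 active = mean inhibition across valid replicates above about 55%, limit read from the data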;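 note: signal also drops with host cell toxicity which is not excluded here; 0% = plate median of DMSO wells and 100% = zero luminescence signal; higher percent means less beta-gal luminescence so fewer parasites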
#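 Read-out: Parasite load inhibition, % | Test system: Mouse NIH/3T3 fibroblasts infected with β-gal-expressing T. cruzi Tulahuen C4 | Amount: 5,000 cells/well | Medium: DMEM, 2% fetal bovine serum | Signal: GalScreen β-gal luminescence, detergent lysis, 60 min | Timing: 3 h attach, ≥90 h co-culture | Also added: Tulahuen C4 trypomastigotes, 5000/well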
# Mdm2 MdmX PPI: human Mdm2/MdmX binding inhibition. O15151+Q00987. SaOS-2 split-luciferase Mdm2/MdmX complementation, luminescence. inhibition, % at 8 µM. 330,000 tested, 3% active. AID 485346;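 active = inhibition of at least 50% at 8 µM in the primary screen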
# Target sequence (O15151 whole entry, looked up): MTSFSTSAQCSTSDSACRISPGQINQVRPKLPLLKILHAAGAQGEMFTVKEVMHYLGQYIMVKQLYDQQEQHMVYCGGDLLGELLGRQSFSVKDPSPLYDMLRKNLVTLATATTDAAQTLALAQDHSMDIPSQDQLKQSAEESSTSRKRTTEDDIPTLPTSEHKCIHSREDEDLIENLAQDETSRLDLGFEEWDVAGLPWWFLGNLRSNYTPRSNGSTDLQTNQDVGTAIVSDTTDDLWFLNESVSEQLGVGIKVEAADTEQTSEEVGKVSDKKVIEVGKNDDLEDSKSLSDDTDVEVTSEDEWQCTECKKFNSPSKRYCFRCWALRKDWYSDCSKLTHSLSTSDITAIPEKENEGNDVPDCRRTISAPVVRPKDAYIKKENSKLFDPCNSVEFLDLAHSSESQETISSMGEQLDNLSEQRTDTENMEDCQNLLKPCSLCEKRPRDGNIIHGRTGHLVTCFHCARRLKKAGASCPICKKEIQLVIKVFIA
# Target sequence (Q00987 whole entry, looked up): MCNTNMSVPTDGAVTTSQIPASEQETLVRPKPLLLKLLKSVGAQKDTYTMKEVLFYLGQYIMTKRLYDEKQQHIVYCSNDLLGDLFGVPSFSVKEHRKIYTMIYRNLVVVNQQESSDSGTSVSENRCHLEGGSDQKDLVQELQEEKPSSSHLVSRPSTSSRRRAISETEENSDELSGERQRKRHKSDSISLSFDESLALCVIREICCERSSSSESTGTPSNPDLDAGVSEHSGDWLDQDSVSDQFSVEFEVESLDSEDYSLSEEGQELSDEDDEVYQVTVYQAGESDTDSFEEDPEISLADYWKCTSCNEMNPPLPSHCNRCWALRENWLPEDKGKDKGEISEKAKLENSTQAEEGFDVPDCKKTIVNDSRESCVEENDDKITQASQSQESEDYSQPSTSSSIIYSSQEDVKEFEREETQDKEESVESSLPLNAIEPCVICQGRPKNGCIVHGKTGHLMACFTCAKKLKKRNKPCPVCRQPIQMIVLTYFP
# CSC inhib: blocks cancer stem cells. cancer stem cell-like cells viability, luminescence. inhibition, % at 7.5 µM. 300,000 tested, 1.1% active; in the data active = inhibition above about 75%; tested in HMLE shEcad cells
# SKKanGAS inh: blocks kanamycin growth of S. pyogenes SKKanGAS strain. BacTiter-Glo, 6 h. 300,000 tested, 1.3% active. inhibition, % at 7.5 µM. AID 1662;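 active = mean replicate score, as percent of positive control median, at least 50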;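 note: strain carries kanamycin resistance gene driven by streptokinase promoter and grows in 40 µg/ml kanamycin; loss of luminescence reflects streptokinase promoter inhibition or plain growth inhibition; 0% = median of DMSO wells and 100% = positive control at its reference dose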
# Beta apoptosis: beta cell apoptosis inhibition | INS-1E cytokine-induced death, ATP luminescence, 48 h; percent of positive-control rescue, neutral wells zero | 300,000 tested, 0.8% active | AID 435005 | protection from apoptosis, % (concentration not given with the values);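 active = Every replicate reaches about 75%, or at least half do and their mean reaches it too, limit read from the data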;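 note: 0% = cytokine-treated negative control wells and 100% = positive control rescue; higher means more ATP so stronger rescue from cytokine killing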
# Mdm2-MdmX conf: confirmation of human Mdm2/MdmX interaction inhibitors; shares compounds with Mdm2 MdmX PPI; Mdm2-MdmX binding, luminescent assay; inhibition, % at 8 µM; 10,000 tested, 55% active; in the data active = inhibition above about 40%
# FLuc counter: inhibits full-length luciferase, flagging false Mdm2/MdmX hits; 6,200 tested, 77% active; shares compounds with Mdm2 MdmX PPI; SaOS-2 full-length luciferase counterscreen, luminescence; inhibition, % at 8 µM;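 active = mean inhibition at 8 µM reaching about 37%, which flags the compound as non-specific, limit read from the data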;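 note: p53-null SaOS-2 cells with luciferase driven by a doxycycline-inducible promoter; compound on cells about two nights before reading with doxycycline added after day one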
# * = called active by the depositor; u = inconclusive; x = no result shown.
SMILES,Calb FLC,T cruzi repl,Mdm2 MdmX PPI,CSC inhib,SKKanGAS inh,Beta apoptosis,Mdm2-MdmX conf,FLuc counter
Fc1ccc(Nc2nnc(C(F)(F)F)s2)cc1Cl,-7,-4,73*,48,28,46,68*,57*
COc1ccc(Nc2nc(N3CCCCC3)c3ccccc3n2)cc1,-14,50,59*,16,2,73,30,x
CCNC(=S)N1CCN(c2ccc([N+](=O)[O-])cc2)CC1,7,-1,3,2,-12,x,x,x
CCOc1ccc(N2C(=O)S/C(=C\c3ccc(O)c(OC)c3)C2=O)cc1,-15,6,5,57,1,-8,x,x
COc1ccc(-c2cn(-c3ccccc3)c(=S)[nH]2)cc1OC,5,4,94*,-7,4,-5,-45,x
COc1ccc2cc3c(N)nn(C(=O)c4cccc([N+](=O)[O-])c4)c3nc2c1,34,-5,88*,-10,0,-19,67*,32
CC1Cc2ccccc2N1c1ncnc2nc[nH]c12 (stereo not drawn),-4,5,53*,-1,-3,2,49*,75*
COc1ccc2oc(=O)c(-c3csc(Nc4ccc(O)cc4)n3)cc2c1,-6,-5,54*,3,104*,-6,19,133*
COc1ccccc1C(CCNCc1ccccc1)c1ccc(OC(C)C)cc1 (stereo not drawn),-1,31,61*,58,7,23,36,x
Cc1ccc(Oc2ccc(OCC(=O)NC3CCS(=O)(=O)C3)cc2)cc1 (stereo not drawn),-28,-13,16,9,9,-7,x,x
O=C(CCC(=O)Nc1ccccc1)N/N=C/c1cccnc1,5,-9,-13,-2,6,-3,x,x
Cc1ccc(Cn2ncc(Cl)c(Cl)c2=O)cc1,-12,-6,80*,-8,-1,-14,51*,5
C#CC(=O)N(c1cccc(OC)c1)C(C(=O)NC1CCCC1)c1cccs1 (stereo not drawn),7,51,97*,6,1,94*,100*,52*
O=C(NCc1ccccc1)c1onc(CSc2ccccc2)c1C(=O)NCC1CC1,-1,58*,55*,17,42,73,50*,81*
COc1cc(-c2noc(C)c2/C=C/c2cccc([N+](=O)[O-])c2)cc(OC)c1OC,2,26,79*,64,26,25,75*,84*
O=C(N/N=C/c1cc(Cl)ccc1O)c1ccccc1Br,44,18,54*,21,u,110*,58*,44*
Cc1cc(C(=O)CSc2nc3ccccc3c(=O)n2C)c(C)n1Cc1ccc2c(c1)OCO2,-10,49,63*,21,-1,99*,32,x
Cc1cccc(-n2c(O)c(C=Nc3ccc4c(c3)OCO4)c3ccccc3c2=O)n1,-1,-16,28,2,5,5,x,x
COc1ccccc1CNC(=O)c1ccc2ccccc2n1,7,12,31,22,-2,-18,x,x
CC(=O)c1ccc(NC(=O)CCNC(=O)c2ccccc2Cl)cc1,-1,-3,-17,-2,-3,3,x,x
COc1ccc(-c2nc3ccccn3c2NC2CCCCC2)cc1SC1CCCCC1,16,37,70*,-29,83*,x,28,x
Nc1nc(Nc2ccccc2)nc2ccccc12,4,u,-217,22,5,35,x,x
CC(=O)Nc1cccc(NC(=O)c2cc(-c3cccnc3)nc3ccc(Br)cc23)c1,16,-6,68*,33,31,35,73*,90*
COc1ccc(CCN(C)C(=O)c2ccc(C)c(S(=O)(=O)N3CCCCC3)c2)cc1OC,x,x,20,-7,x,-12,x,x
COc1ccc(-n2cnc(N)c2C(=O)c2cccc([N+](=O)[O-])c2)cc1,1,-4,36,1,-3,-14,x,x
SMILES,Calb FLC,T cruzi repl,Mdm2 MdmX PPI,CSC inhib,SKKanGAS inh,Beta apoptosis,Mdm2-MdmX conf,FLuc counter
Cc1ccnc(NC(=O)c2cccc(NC(=O)Cc3ccccc3)c2)c1,5,10,21,41,-9,-1,x,x
CCN1CCN(C(=O)CSc2cc(=O)n(CC)c3ccccc23)CC1,-16,2,52*,-6,-6,-2,41*,76*
Cc1nn(-c2ccc(F)cc2)c(Cl)c1/C=C1\C(=O)Nc2ccccc21,x,-26,59*,79*,x,-5,62*,68*
C/C(CC(=O)Nc1ccc(Cl)c(C(F)(F)F)c1)=N\NC(=O)c1cccc(O)c1,u,-42,-19,3,-4,5,x,x
O=C(CN1C(=O)c2ccccc2S1(=O)=O)NCc1ccccc1Cl,5,10,10,0,0,x,x,x
COc1cccc(/C=N/NC(=O)c2[nH]c(C)c(C(=O)N/N=C/c3cccc(OC)c3)c2C)c1,1,-18,25,-1,21,-4,x,x
CCCCCCSc1ccc(-c2nc3cc(C)ccn3c2NC2CCCCC2)cc1,x,x,51*,52,x,6,-2,x
O=C(Nc1ccnn1C1CCN(C(=O)c2cnsn2)CC1)c1cccc(F)c1,-8,-1,26,-7,-2,x,x,x
CCOC(=O)Cc1csc(N/N=C\c2ccccc2OC)n1,-9,36,-23,4,-1,8,x,x
CCOc1ccc(Oc2nc(NCC(C)C)nc(OC)n2)nn1,-7,4,22,-19,-3,-2,x,x
Cc1ccc(S(=O)(=O)Nc2cccc3c2O[C@H](CN(C)Cc2ccc(-c4ccccc4)cc2)[C@@H](C)CN([C@H](C)CO)C3=O)cc1,x,x,53*,x,x,-11,17,x
COc1cc2cc(CN(CCc3ccccc3C)C(=S)NCCCN3CCOCC3)c(=O)[nH]c2cc1OC,-5,4,52*,2,3,0,20,x
COc1ccc(Cl)cc1NC(=O)CN(C)C(=O)c1cc2ccccc2cc1O,14,-19,38,-13,17,-4,x,x
COc1ccc(C(=O)C(CCCCC(CN(C)C)C(=O)c2ccc(OC)cc2)CN(C)C)cc1 (stereo not drawn),u,27,86*,1,-7,1,59*,31
O=C(c1ccc(Cl)c(Cl)c1)N1CCC(=O)N(C(COCc2ccccc2)Cc2ccccc2)CC1 (stereo not drawn),2,21,61*,38,18,-1,48*,90*
COc1cc2cc(CN(CCc3ccccc3C)C(=S)NCCCN(C)C)c(=O)[nH]c2cc1OC,-6,13,55*,3,6,1,22,x
